Measurements: PMC3053052 (Neuropeptides, 2010)

What was measured:
STAR and TSPO = settings: systemic alcohol administration; ref Herman et al., 2006; cited from earlier work
[1] = target: T1, vascular NPY receptors (mainly Y1 subtype), rat testis (Rattus norvegicus, UniProt P21555); experiment: Competition binding; settings: 25 nM cold PYY; ^125I-PYY 10,000 cpm/100 μl (22.5 pM); rat testis sections
T1 sequence (P21555 1-382): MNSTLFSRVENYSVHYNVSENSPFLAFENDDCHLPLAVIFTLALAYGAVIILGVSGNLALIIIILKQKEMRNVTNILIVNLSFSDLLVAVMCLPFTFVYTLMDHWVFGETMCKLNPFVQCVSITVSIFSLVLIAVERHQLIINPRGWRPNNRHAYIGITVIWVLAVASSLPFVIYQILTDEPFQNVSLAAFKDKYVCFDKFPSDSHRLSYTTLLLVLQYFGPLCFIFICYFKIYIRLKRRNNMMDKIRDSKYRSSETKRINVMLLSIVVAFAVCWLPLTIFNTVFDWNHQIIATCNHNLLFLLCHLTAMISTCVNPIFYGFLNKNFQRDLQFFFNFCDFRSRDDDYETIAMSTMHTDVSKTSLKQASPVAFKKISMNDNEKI

[2] = tested on: NPY receptors in seminiferous tubules; experiment: In vitro NPY receptor autoradiography, ^125I-PYY binding to seminiferous tubules; design: species or system rat; settings: surrounding seminiferous tubules; 22.5 pM ^125I-PYY, 2,000 Ci/mmol
How it was run: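 Serial sections of rat testis incubated with 125I-PYY (10,000 cpm/100 μl, 2,000 Ci/mmol, 22.5 pM). Competition run with subtype-selective ligands, including a Y5-selective PP analogue. Rat brain served as positive control. Slides were exposed to film, and signals were matched to adjacent sections stained with H&E, anti-Factor VIII (vessels) or anti-STAR (Leydig cells). Densities were quantified by computer-assisted imaging.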

explanted GnRH neurons = settings: ref Klenke et al., 2010; cited from earlier work
T response to hCG = experiment: Plasma testosterone response to hCG after intratesticular; assay type: in vivo, rat
How it was run: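 Jugular-cannulated adult male rats, freely moving. Test peptide 5 μg/kg itt or vehicle under isoflurane, 1 h before hCG 1 IU/kg iv. One series pretreated with GnRH antagonist […] iv 2 h before hCG. Blood drawn before and 15, 30, 60, 90 min after hCG. Plasma T measured by commercial kit (sensitivity 0.2 ng/mL), cumulative T summed. N = 5–7; mean ± SEM; ANOVA/repeated measures.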

[3] = tested on: steroidogenic acute regulatory (STAR) protein; experiment: Leydig cell STAR protein level after itt NPY; assay type: in vivo, rat; settings: Leydig cells, Western blot
How it was run: (§1)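 Decapitation 1 h later. Leydig cells were isolated by collagenase dispersion and Percoll gradient, then lysed in RIPA. 25 μg protein per lane was probed with anti-STAR (1:1,500; 30-kDa form) or anti-TSPO (1:1,000). ECL signal was normalised to β-actin, as % of control.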

testes = settings: ref Collin et al., 1998; cited from earlier work
[4] = tested on: translocator protein (TSPO); experiment: Leydig cell TSPO level after itt NPY; assay type: in vivo, rat; settings: Leydig cells, Western blot
How it was run: as §1

plasma LH = settings: ref Pierroz et al., 1999; cited from earlier work

Compound: CCO [alcohol]
- STAR and TSPO concentrations (STAR and TSPO): significantly decreased STAR and TSPO concentrations

Compound: PYY: cold PYY used to assess non-specific binding
- displacement of ^125I-PYY binding to testicular blood vessels at 25 nM [1]: Complete displacement

Compound: ^125I-PYY: ^125I-PYY (2,000 Ci/mmol; Anawa, Wangen, Switzerland)
- ^125I-PYY binding (in words) [2]: no binding to surrounding seminiferous tubules

Compound: neuropeptide Y [NPY]
- neuronal activity of explanted GnRH neurons (explanted GnRH neurons): inhibits the neuronal activity of explanted GnRH neurons
- T response to hCG (T response to hCG; NPY 5 μg/kg itt 1 h before hCG 1.0 U/kg iv, at all times studied (15, 30, 60, 90 min), P<0.01 vs vehicle, N = 5-7/point (Fig. 1)): markedly (P<0.01) blunted the T response to hCG at all times studied
- basal plasma T levels (T response to hCG; NPY 5 μg/kg itt, 1 h, vs vehicle, P<0.01, N = 5-7/point (Fig. 1)): significantly (P<0.01) decreased basal plasma T levels
- cumulative plasma T after hCG (T response to hCG; vehicle pre-treatment, NPY 5 μg/kg itt, hCG 1 U/kg iv, cumulative T 15, 30, 60 and 90 min after hCG, mean ± SEM, N = 5-7, P<0.01 vs itt vehicle (22.20 ± 3.25)): 10.60 ± 0.98R ^a ng T/ ml
- changes in STAR levels (in words) [3]: inconsistent and did not reach statistical significance
- vasoconstriction in the testes (testes): reported to cause vasoconstriction in the testes
- changes in TSPO levels (in words) [4]: inconsistent and did not reach statistical significance
- plasma LH levels (plasma LH): lower plasma LH levels
